From ChEMBL document CHEMBL3779767, “Identification of potent and selective MTH1 inhibitors” (Bioorg Med Chem Lett, 2016)
Activity calls are given as the source filed them. The calls are words filed in the database; no cut-off is given here.

Key:
SW480 [1] = assay: Antiproliferative activity against human SW480 cells assessed as change in phenotypic response; type: functional, cell-based
U2OS [2] = assay: Antiproliferative activity against human U2OS cells assessed as change in phenotypic response; type: functional, cell-based
MRC5 [3] = assay: Cytotoxicity against human MRC5 cells assessed as change in phenotypic response; type: cell-based
BJ [4] = assay: Cytotoxicity against human BJ cells assessed as change in phenotypic response; type: cell-based
HCT-116 [5] = assay: Antiproliferative activity against human HCT116 cells assessed as change in phenotypic response; type: functional, cell-based
[6] = Cytotoxicity against human 293T cells assessed as change in phenotypic response; type: cell-based; details: hek-293t
HMEC [7] = assay: Cytotoxicity against human HMEC cells assessed as change in phenotypic response; type: cell-based
HeLa [8] = assay: Antiproliferative activity against human HeLa cells assessed as change in phenotypic response; type: functional, cell-based
MDA-MB-231 [9] = assay: Antiproliferative activity against human MDA-MB-231 cells assessed as change in phenotypic response; type: functional, cell-based
A549 [10] = assay: Antiproliferative activity against human A549 cells assessed as change in phenotypic response; type: functional, cell-based
NCI-H460 [11] = assay: Antiproliferative activity against human NCI-H460 cells assessed as change in phenotypic response; type: functional, cell-based
[12] = Cytotoxicity against human WI38 cells assessed as change in phenotypic response; type: cell-based; details: wi-38
SAOS-2 [13] = assay: Antiproliferative activity against human Saos2 cells assessed as change in phenotypic response; type: functional, cell-based
HCT-116 [14] = assay: Antiproliferative activity against human HCT116 cells assessed as change in phenotypic response measured after prolonged treatment; type: functional, cell-based
MDA-MB-231 [15] = assay: Antiproliferative activity against human MDA-MB-231 cells assessed as change in phenotypic response up to 50 uM; type: functional, cell-based
[16] = Half life in human plasma; type: ADME, cell-free
Summary of the method: (§1)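 Plasma stability was measured in human and rat plasma, with half-life reported in hours.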

MRC5 [17] = assay: Cytotoxicity against human MRC5 cells assessed as change in phenotypic response up to 50 uM; type: cell-based
NCI-H460 [18] = assay: Antiproliferative activity against human NCI-H460 cells assessed as change in phenotypic response up to 50 uM; type: functional, cell-based
[19] = Plasma protein binding in human; type: ADME, cell-free; details: read-out: PPB (converted)
A549 [20] = assay: Antiproliferative activity against human A549 cells assessed as change in phenotypic response up to 50 uM; type: functional, cell-based
[21] = Half life in human liver microsomes; type: ADME
Summary of the method: (§2)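 Incubated with human or mouse liver microsomes; the read-out was intrinsic clearance alongside half-life, given in hours.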

BJ [22] = assay: Cytotoxicity against human BJ cells assessed as change in phenotypic response measured after prolonged treatment; type: cell-based
HeLa [23] = assay: Antiproliferative activity against human HeLa cells assessed as change in phenotypic response up to 50 uM; type: functional, cell-based
HMEC [24] = assay: Cytotoxicity against human HMEC cells assessed as change in phenotypic response measured after prolonged treatment; type: cell-based
[25] = Half life in rat plasma; type: ADME, cell-free; summary of the method: as §1
[26] = Intrinsic clearance in mouse liver microsomes; type: ADME
[27] = Cytotoxicity against human 293T cells assessed as change in phenotypic response up to 50 uM; type: cell-based; details: hek-293t
HCT-116 [28] = assay: Antiproliferative activity against human HCT116 cells assessed as change in phenotypic response up to 50 uM; type: functional, cell-based
BJ [29] = assay: Cytotoxicity against human BJ cells assessed as change in phenotypic response up to 50 uM; type: cell-based
UOK 262 [30] = assay: Antiproliferative activity against human UOK 262 cells assessed as change in phenotypic response measured after prolonged treatment; type: functional, cell-based
MRC5 [31] = assay: Cytotoxicity against human MRC5 cells assessed as change in phenotypic response measured after prolonged treatment; type: cell-based
SW480 [32] = assay: Antiproliferative activity against human SW480 cells assessed as change in phenotypic response up to 50 uM; type: functional, cell-based
UOK 262 [33] = assay: Antiproliferative activity against human UOK 262 cells assessed as change in phenotypic response up to 50 uM; type: functional, cell-based
[34] = Efflux ratio of permeability in MDCK cells; type: ADME, cell-based, Canis lupus familiaris; details: dog
Summary of the method: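 Permeability measured across a confluent MDCK cell monolayer, with the efflux ratio reported alongside the permeability value.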

[35] = Cytotoxicity against human 293T cells assessed as change in phenotypic response measured after prolonged treatment; type: cell-based; details: hek-293t
SAOS-2 [36] = assay: Antiproliferative activity against human Saos2 cells assessed as change in phenotypic response measured after prolonged treatment; type: functional, cell-based
MDA-MB-231 [37] = assay: Antiproliferative activity against human MDA-MB-231 cells assessed as change in phenotypic response measured after prolonged treatment; type: functional, cell-based
NCI-H358 [38] = assay: Antiproliferative activity against human NCI-H358 cells assessed as change in phenotypic response measured after prolonged treatment; type: functional, cell-based
A549 [39] = assay: Antiproliferative activity against human A549 cells assessed as change in phenotypic response measured after prolonged treatment; type: functional, cell-based
NCI-H460 [40] = assay: Antiproliferative activity against human NCI-H460 cells assessed as change in phenotypic response measured after prolonged treatment; type: functional, cell-based
[41] = Cytotoxicity against human WI38 cells assessed as change in phenotypic response measured after prolonged treatment; type: cell-based; details: wi-38
SAOS-2 [42] = assay: Antiproliferative activity against human Saos2 cells assessed as change in phenotypic response up to 50 uM; type: functional, cell-based
U2OS [43] = assay: Antiproliferative activity against human U2OS cells assessed as change in phenotypic response up to 50 uM; type: functional, cell-based
[44] = Half life in mouse liver microsomes; type: ADME; summary of the method: as §2
[45] = Permeability across MDCK cells; type: ADME, cell-based, Canis lupus familiaris; details: dog, read-out: permeability
Summary of the method: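 Measured across a confluent MDCK cell monolayer; apparent permeability is reported together with the efflux ratio.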

[46] = Cytotoxicity against human WI38 cells assessed as change in phenotypic response up to 50 uM; type: cell-based; details: wi-38
Liver microsome [47] = assay: Intrinsic clearance in human liver microsomes; type: ADME
SW480 [48] = assay: Antiproliferative activity against human SW480 cells assessed as change in phenotypic response measured after prolonged treatment; type: functional, cell-based
HMEC [49] = assay: Cytotoxicity against human HMEC cells assessed as change in phenotypic response up to 50 uM; type: cell-based
HeLa [50] = assay: Antiproliferative activity against human HeLa cells assessed as change in phenotypic response measured after prolonged treatment; type: functional, cell-based
NCI-H358 [51] = assay: Antiproliferative activity against human NCI-H358 cells assessed as change in phenotypic response up to 50 uM; type: functional, cell-based
U2OS [52] = assay: Antiproliferative activity against human U2OS cells assessed as change in phenotypic response measured after prolonged treatment; type: functional, cell-based
[53] = Plasma protein binding in human plasma at 10 uM after 4 hrs by LC-MS/MS analysis; type: ADME, cell-free; details: read-out: PPB (converted)
Liver microsome [54] = assay: Intrinsic clearance in human liver microsomes at 1 uM up to 40 mins by LC-MS/MS analysis; type: ADME

Question: With `Nc1nc(NC2CC2)cc(-c2cccc(Cl)c2Cl)n1` as the compound, how does the Activity (SW480 [1]) read?
Answer: Active

Question: And the Activity (U2OS [2])?
Answer: Active

Question: And the Activity (MRC5 [3])?
Answer: Toxic

Question: What about the Activity (BJ [4]) of the same compound?
Answer: Toxic

Question: What about the Activity (HCT-116 [5]) of the same compound?
Answer: Active

Question: And the Activity [6]?
Answer: Toxic

Question: What about the Activity (HMEC [7]) of the same compound?
Answer: Toxic

Question: What about the Activity (HeLa [8]) of the same compound?
Answer: Active

Question: And the Activity (MDA-MB-231 [9])?
Answer: Active

Question: And the Activity (A549 [10])?
Answer: Active

Question: What about the Activity (NCI-H460 [11]) of the same compound?
Answer: Active

Question: What about the Activity [12] of the same compound?
Answer: Toxic

Question: And the Activity (SAOS-2 [13])?
Answer: Active

Question: For `Cc1cnc(N)nc1OCC(C)(C)C`, which Activity (HCT-116 [14]) is on record?
Answer: inactive

Question: And the Activity (MDA-MB-231 [15])?
Answer: inactive

Question: And the half-life [16]?
Answer: 19 h

Question: And the Activity (MRC5 [17])?
Answer: Non-toxic

Question: What about the Activity (NCI-H460 [18]) of the same compound?
Answer: inactive

Question: And the fraction unbound [19]?
Answer: 0.06

Question: What about the Activity (A549 [20]) of the same compound?
Answer: inactive

Question: What about the half-life [21] of the same compound?
Answer: 0.5 h

Question: What about the Activity (BJ [22]) of the same compound?
Answer: Non-toxic

Question: What about the Activity (HeLa [23]) of the same compound?
Answer: inactive

Question: And the Activity (HMEC [24])?
Answer: Non-toxic

Question: And the half-life [25]?
Answer: 20 h

Question: And the CLH [26]?
Answer: 280 µL/min/mg

Question: What about the Activity [27] of the same compound?
Answer: Non-toxic

Question: What about the Activity (HCT-116 [28]) of the same compound?
Answer: inactive

Question: And the Activity (BJ [29])?
Answer: Non-toxic

Question: And the Activity (UOK 262 [30])?
Answer: inactive

Question: And the Activity (MRC5 [31])?
Answer: Non-toxic

Question: And the Activity (SW480 [32])?
Answer: inactive

Question: What about the Activity (UOK 262 [33]) of the same compound?
Answer: inactive

Question: And the efflux ratio [34]?
Answer: 0.8

Question: And the Activity [35]?
Answer: Non-toxic

Question: And the Activity (SAOS-2 [36])?
Answer: inactive

Question: And the Activity (MDA-MB-231 [37])?
Answer: inactive

Question: And the Activity (NCI-H358 [38])?
Answer: inactive

Question: And the Activity (A549 [39])?
Answer: inactive

Question: And the Activity (NCI-H460 [40])?
Answer: inactive

Question: And the Activity [41]?
Answer: Non-toxic

Question: And the Activity (SAOS-2 [42])?
Answer: inactive

Question: What about the Activity (U2OS [43]) of the same compound?
Answer: inactive

Question: What about the half-life [44] of the same compound?
Answer: 0.3 h

Question: And the Papp [45]?
Answer: 37 ×10⁻⁶ cm/s

Question: And the Activity [46]?
Answer: Non-toxic

Question: And the CLH (Liver microsome [47])?
Answer: 82 µL/min/mg

Question: And the Activity (SW480 [48])?
Answer: inactive

Question: And the Activity (HMEC [49])?
Answer: Non-toxic

Question: What about the Activity (HeLa [50]) of the same compound?
Answer: inactive

Question: What about the Activity (NCI-H358 [51]) of the same compound?
Answer: inactive

Question: What about the Activity (U2OS [52]) of the same compound?
Answer: inactive

Question: Which results are given for `CNc1cc(-c2cccc(Cl)c2Cl)nc(N)n1`?
Answer: Activity (SW480 [1]): Active; Activity (U2OS [2]): Active; Activity (MRC5 [3]): Toxic; Activity (BJ [4]): Toxic; efflux ratio [34]: 0.8; Activity (HCT-116 [5]): Active; fraction unbound at 4 h, 10 µM [53]: 0.08; Activity [6]: Toxic; Activity (HMEC [7]): Toxic; Activity (HeLa [8]): Active; CLH (Liver microsome [54]): 54 µL/min/mg; Papp [45]: 30 ×10⁻⁶ cm/s; Activity (MDA-MB-231 [9]): Active; Activity (A549 [10]): Active; Activity (NCI-H460 [11]): Active; Activity [12]: Toxic; Activity (SAOS-2 [13]): Active
